This note sets out measurements from ChEMBL document CHEMBL1154801, “Novel phosphoramidates with porphine and nitrogenous drug: one-pot synthesis and orientation to cancer cells” (Eur J Med Chem, 2010).

One data set deals with Bel-7402. As to the kind of experiment: Cytotoxicity against human Bel7402 cells after 48 hrs in the dark by MTT assay. Type of data set: functional, cell-based. Particulars: Bel-7402, 48 h. In outline:
(§1)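 Cells seeded at 5000 per well and left to attach overnight. Compounds were taken from 50 mM DMSO stocks and diluted to final concentrations of 2.5–100 μM. Cells were exposed for 48 h in the dark, then given MTT (5 mg/mL in PBS) for 3 h. Formazan was dissolved in DMSO and absorbance read at 570 nm. The 50% cell-death concentration (IC50) was determined.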
(Tetrazolium assays rely on reduction of a dye to a coloured formazan, in cell work by metabolically active cells.)

The nature of data set [1]: Cytotoxicity against human L02 cells after 48 hrs in the dark by MTT assay. Type of data set: cell-based. Particulars: l02, 48 h. A digest of the protocol: as §1

The term IC50 denotes the concentration that gives 50% inhibition. With `O=P(NCCCl)(NCCCl)Oc1ccc(-c2c3nc(c(-c4ccccc4)c4ccc([nH]4)c(-c4ccccc4)c4nc(c(-c5ccccc5)c5ccc2[nH]5)C=C4)C=C3)cc1`, in the data set with Bel-7402, the concentration for half-maximal inhibition (IC50) stood at 14.4 µM. In addition, in data set [1], the Activity result is recorded as “Non-toxic”. `CC1=C(CCC(=O)O)c2cc3[nH]c(cc4nc(cc5[nH]c(cc1n2)c(C)c5C(C)O)C(C)=C4C(C)O)c(C)c3CCC(=O)O` (stereo not drawn) displayed an IC50 in the data set on Bel-7402 of 8.93 µM. Consider `O=P(NCCCl)(NCCCl)Oc1ccc(-c2c3nc(c(-c4ccc(Cl)cc4)c4ccc([nH]4)c(-c4ccc(Cl)cc4)c4nc(c(-c5ccc(Cl)cc5)c5ccc2[nH]5)C=C4)C=C3)cc1`, for which inhibition in the data set with Bel-7402 was half-maximal at 20.3 µM (IC50). Moreover, the Activity result in data set [1] was “Non-toxic”. Turning to `O=Cc1ccc(OP(=O)(NCCCl)NCCCl)cc1`, the IC50 with Bel-7402 was above 150 µM. Also, the Activity result in data set [1] is reported as “Toxic”. For `O=P(NCCCl)(NCCCl)Oc1ccc(-c2c3nc(c(-c4ccc(Br)cc4)c4ccc([nH]4)c(-c4ccc(Br)cc4)c4nc(c(-c5ccc(Br)cc5)c5ccc2[nH]5)C=C4)C=C3)cc1`, in that order: 8.41 µM and “Non-toxic”. In the data set with Bel-7402, `COc1ccc(-c2c3nc(c(-c4ccc(OC)cc4)c4ccc([nH]4)c(-c4ccc(OP(=O)(NCCCl)NCCCl)cc4)c4nc(c(-c5ccc(OC)cc5)c5ccc2[nH]5)C=C4)C=C3)cc1` displayed an IC50 of 17.3 µM. Also, the Activity entry in data set [1] is given as “Non-toxic”.

The compound `Cc1ccc(-c2c3nc(c(-c4ccc(C)cc4)c4ccc([nH]4)c(-c4ccc(OP(=O)(NCCCl)NCCCl)cc4)c4nc(c(-c5ccc(C)cc5)c5ccc2[nH]5)C=C4)C=C3)cc1` displayed an IC50 in the data set with Bel-7402 of 11.4 µM. Further, the Activity entry in data set [1] was “Non-toxic”.
